Published values from different studies.
Compare with care: the assays were run in different laboratories.
Organism: Pichia kudriavzevii
Read-out: microbial growth
Strain: ATCC6258

For `CCCCCN1CCN(CC(O)(Cn2cncn2)c2ccc(F)cc2F)CC1` (stereo not drawn), the MIC was greater than 31.3 µg/mL (broth dilution; 48 h).
`CCCCCCCOc1c(OC)cc(NC(C)CCCNC(=O)C(N)C(C)CC)c2nc(C(C)(C)C)ccc12` (stereo not drawn) has an MIC of 10 µg/mL.
`C[C@@H]1[C@H](O)[C@@H](C)/C=C/C=C/C=C/C=C/C=C/C=C/C=C/[C@H](O[C@@H]2O[C@H](C)[C@@H](O)[C@H](N)[C@@H]2O)C[C@@H]2O[C@](O)(C[C@@H](O)C[C@@H](O)[C@H](O)CC[C@@H](O)C[C@@H](O)CC(=O)O[C@H]1C)C[C@H](O)[C@H]2C(=O)O` gave an MIC of 0.5 µg/mL (broth dilution).
For `C=C(C)[C@@H]1CC[C@]2(C(=O)O)CC[C@]3(C)[C@H](CC[C@@H]4[C@@]5(C)CC[C@H](O)C(C)(C)[C@@H]5CC[C@]43C)[C@@H]12`, the MIC was 250 µg/mL (broth dilution; 48 h).
With `CCCCCOc1c(OC)cc(NC(C)CCCNC(=O)C(N)Cc2ccccc2)c2nc(C(C)(C)C)ccc12` (stereo not drawn) the MIC was 10 µg/mL.
The MIC of `CCCCCCCCCCCCCCN1CCNCC1` is reported as 0.975 µg/mL (broth dilution; 48 h).
With `C[C@@H]1[C@H](O)[C@@H](C)/C=C/C=C/C=C/C=C/C=C/C=C/C=C/[C@H](O[C@@H]2O[C@H](C)[C@@H](O)[C@H](N)[C@@H]2O)C[C@@H]2O[C@](O)(C[C@@H](O)C[C@@H](O)[C@H](O)CC[C@@H](O)C[C@@H](O)CC(=O)O[C@H]1C)C[C@H](O)[C@H]2C(=O)O` the MIC was 1.35 µM.
`CCCCCOc1c(OC)cc(NC(C)CCCNC(=O)C(N)Cc2cc3ccccc3[nH]2)c2nc(C(C)(C)C)ccc12` (stereo not drawn) has an MIC of 10 µg/mL.
`CCCCCCCCCCN1CCNCC1` has an MIC of 7.8 µg/mL (broth dilution; 48 h).
With `CCCCCCCOc1c(OC)cc(NC(C)CCCN)c2nc(C(C)(C)C)cc(C)c12` (stereo not drawn) the MIC was 5 µg/mL.
`OC(CNCCN1CCOCC1)(Cn1cncn1)c1ccc(F)cc1F` (stereo not drawn) has an MIC of greater than 31.3 µg/mL (broth dilution; 48 h).
The MIC of `OC(Cn1cncn1)(Cn1cncn1)c1ccc(F)cc1F` is reported as 50 µg/mL (broth dilution; 48 h).
